# Assay results of several laboratories.
# Compare with care: the assays were run in different laboratories.
# Organism: Plasmodium falciparum
# Observed: parasite growth
# Method: SYBR Green
SMILES,system,conditions,quantity,value
Cn1cc2c3c1C(=O)C(NCCc1ccc(O)cc1)=CC3=NCC2,3D7,blood stage,IC50,3310 nM
CCN(CC)CCCC(C)Nc1ccnc2cc(Cl)ccc12 (stereo not drawn),DD2,"96 h, drug-resistant strain, blood stage",IC50,75 nM
C[N+]1=C2C=C(NCCc3ccc(O)cc3)C(=O)c3[nH]cc(c32)CC1,W2,blood stage,IC50,32.3 nM
O[C@H](CN[C@@H](COCC1CC1)Cc1ccccc1)c1cc(Cl)cc2c1-c1ccc(Cl)cc1C2,W2,"48 h, drug-resistant strain, blood stage",IC50,5.4 nM
COCC(=O)N1CCC[C@H](C(=O)NCc2nc(-c3ccccc3)cs2)C1,DD2,"72 h, blood stage",EC50,69 nM
Cn1cc2c3c1C(=O)C(N)=CC3=NCC2,W2,blood stage,IC50,5770 nM
CCCN(CCc1cccs1)[C@H]1CCc2c(O)cccc2C1,DD2,"48 h, drug-resistant strain, blood stage",IC50,9270 nM
Cc1cc(Nc2ccc(S(F)(F)(F)(F)F)cc2)n2nc(C(C)(F)F)nc2n1,DD2,blood stage,EC50,8.5 nM
O=Cc1cn(Cc2cn(-c3ccnc4cc(Cl)ccc34)nn2)c2ccccc12,3D7,"10 µM, blood stage",inhibition,24.5%
COCC(=O)N1CCC[C@H](C(=O)NCc2nc(-c3ccc(C#N)cc3)cs2)C1,DD2,"72 h, blood stage",EC50,18 nM
O[C@@H](CNCCN1CCN(C(c2ccccc2)c2ccccc2)CC1)c1cc(Cl)cc2c1-c1ccc(Cl)cc1C2,W2,"48 h, drug-resistant strain, blood stage",IC50,13 nM
CC(O)(CS(=O)(=O)c1ccc(F)cc1)C(=O)Nc1ccc(C#N)c(C(F)(F)F)c1 (stereo not drawn),DD2,"48 h, drug-resistant strain, blood stage",IC50,> 10000 nM
CCOCC(=O)N1CCC[C@H](C(=O)NCc2nc(-c3ccc(C#N)cc3)cs2)C1,DD2,blood stage,EC50,6.2 nM
CCCCCNC[C@@H](O)c1cc(Cl)cc2c1-c1ccc(Cl)cc1C2,W2,"48 h, drug-resistant strain, blood stage",IC50,8.6 nM
C[N+]1=C2C=C(N)C(=O)c3[nH]cc(c32)CC1,W2,blood stage,IC50,681 nM
CCCCCCNCC(O)c1cc(Cl)cc2c1-c1ccc(Cl)cc1C2 (racemic),W2,"48 h, drug-resistant strain, blood stage",IC50,6 nM
CCN(CC)CCCC(C)Nc1ccnc2cc(Cl)ccc12 (stereo not drawn),"MDR, TM90","72 h, drug-resistant strain, blood stage",IC50,354 nM
O[C@@H](CNCCCC(F)(F)F)c1cc(Cl)cc2c1-c1ccc(Cl)cc1C2,W2,"48 h, drug-resistant strain, blood stage",IC50,3.8 nM
C[N+]1=C2C=C(N/C=C/c3ccc(O)cc3)C(=O)c3[nH]cc(c32)CC1,DD2,blood stage,IC50,498 nM
CCCCCCCNC[C@@H](O)c1cc(Cl)cc2c1-c1ccc(Cl)cc1C2,W2,"48 h, drug-resistant strain, blood stage",IC50,4.7 nM
CC(C)C[C@H](NC(=O)[C@H](Cc1ccccc1)NC(=O)c1cnccn1)B(O)O,DD2,blood stage,EC50,41 nM
